Data: ChEMBL document CHEMBL1123589, “Phenylpiperazine-based radiopharmaceuticals for brain imaging. 3. Synthesis and evaluation of radioiodinated 1-alkyl-4-phenylpiperazines” (J Med Chem, 1987)

How the values were obtained:
Conditions in all cases: in vivo
Rattus norvegicus [1] = experiment: The biodistribution of the [125I]-labeled compound in rats after intravenous injection was evaluated in kidney at 4.00 hrs; value ranges from 0.23-0.24 (ID.kg/g); assay type: ADME, organism-based
Outline: (§1)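 Male Sprague-Dawley rats (250–300 g) under ether anesthesia received 10–15 μCi of NCA radioiodinated (125I) tracer iv in 0.1 mL saline. Groups of 3 were killed at 0.25, 1 and 4 h. Blood and tissues were excised, weighed and counted in a γ-well scintillation counter. Values are % injected dose × body mass (kg) per g tissue, given as mean with range.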

Rattus norvegicus [2] = experiment: The biodistribution of the [125I]-labeled compound in rats after intravenous injection was evaluated in thyroid at 1.00 hrs; value ranges from 2.47-2.81 (ID.kg/g); assay type: ADME, organism-based, Thyroid gland
Rattus norvegicus [3] = experiment: The biodistribution of the [125I]-labeled compound in rats after intravenous injection was evaluated in adrenal at 4.00 hrs; value ranges from 0.39-0.45 (ID.kg/g); assay type: ADME, organism-based; outline: as §1
Rattus norvegicus [4] = experiment: The biodistribution of the [125I]-labeled compound in rats after intravenous injection was evaluated in thyroid at 4.00 hrs; value ranges from 2.51-3.60 (ID.kg/g); assay type: ADME, organism-based, Thyroid gland
Rattus norvegicus [5] = experiment: The biodistribution of the [125I]-labeled compound in rats after intravenous injection was evaluated in liver at 1.00 hrs; value ranges from 0.30-0.36 (ID.kg/g); assay type: ADME, organism-based; outline: as §1
Rattus norvegicus [6] = experiment: The biodistribution of the [125I]-labeled compound in rats after intravenous injection was evaluated in blood at 4.00 hrs (ID.kg/g); assay type: ADME, organism-based
Outline: (§2)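 Male Sprague-Dawley rats (250–300 g) under ether anesthesia were given an iv injection of no-carrier-added 125I-labelled agent (10–15 μCi in 0.1 mL saline). The agent was iodinated with chloramine-T in acetate buffer and purified by C-18 HPLC. Groups of N = 3 were killed at 0.25, 1 and 4 h. Blood and tissues were weighed and γ-counted. Values are % ID·kg/g, mean (range).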

Rattus norvegicus [7] = experiment: The biodistribution of the [125I]-labeled compound in rats after intravenous injection was evaluated in heart at 4.00 hrs (ID.kg/g); assay type: ADME, organism-based; outline: as §1
Rattus norvegicus [8] = experiment: The biodistribution of the [125I]-labeled compound in rats after intravenous injection was evaluated in liver at 4.00 hrs; value ranges from 0.19-0.22 (ID.kg/g); assay type: ADME, organism-based; outline: as §1
Rattus norvegicus [9] = experiment: The biodistribution of the [125I]-labeled compound in rats after intravenous injection was evaluated in muscle at 4.00 hrs (ID.kg/g); assay type: ADME, organism-based, Muscle tissue
Outline: (§3)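 Male Sprague-Dawley rats (250–300 g) under ether anesthesia given iv 0.1 mL saline containing 10–15 μCi of NCA ¹²⁵I-labeled agent (chloramine-T iodination, HPLC-purified). Groups of 3 killed at 0.25, 1 and 4 h. Blood and tissues excised, weighed and γ-counted. Values are mean (range) of % injected dose × body mass (kg) per gram of tissue.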

Rattus norvegicus [10] = experiment: The biodistribution of the [125I]-labeled compound in rats after intravenous injection was evaluated in blood at 0.25 hrs (ID.kg/g); assay type: ADME, organism-based; outline: as §2
Rattus norvegicus [11] = experiment: The biodistribution of the [125I]-labeled compound in rats after intravenous injection was evaluated in brain at 0.25 hrs; value ranges from 0.25-0.30 (ID.kg/g); assay type: ADME, organism-based; outline: as §1
Rattus norvegicus [12] = experiment: The biodistribution of the [125I]-labeled compound in rats after intravenous injection was evaluated in heart at 1.00 hrs; value ranges from 0.16-0.21 (ID.kg/g); assay type: ADME, organism-based; outline: as §1
Rattus norvegicus [13] = experiment: The biodistribution of the [125I]-labeled compound in rats after intravenous injection was evaluated in brain at 1.00 hrs; value ranges from 0.21-0.27 (ID.kg/g); assay type: ADME, organism-based; outline: as §1
Rattus norvegicus [14] = experiment: The biodistribution of the [125I]-labeled compound in rats after intravenous injection was evaluated in muscle at 0.25 hrs (ID.kg/g); assay type: ADME, organism-based, Muscle tissue; outline: as §3
Rattus norvegicus [15] = experiment: The biodistribution of the [125I]-labeled compound in rats after intravenous injection was evaluated in kidney at 1.00 hrs; value ranges from 0.43-0.47 (ID.kg/g); assay type: ADME, organism-based; outline: as §1
Rattus norvegicus [16] = experiment: The biodistribution of the [125I]-labeled compound in rats after intravenous injection was evaluated in lung at 1.00 hrs; value ranges from 0.86-0.96 (ID.kg/g); assay type: ADME, organism-based; outline: as §1
Rattus norvegicus [17] = experiment: The biodistribution of the [125I]-labeled compound in rats after intravenous injection was evaluated in lung at 4.00 hrs; value ranges from 0.35-0.36 (ID.kg/g); assay type: ADME, organism-based; outline: as §1
Rattus norvegicus [18] = experiment: The biodistribution of the [125I]-labeled compound in rats after intravenous injection was evaluated in brain at 4.00 hrs; value ranges from 0.11-0.13 (ID.kg/g); assay type: ADME, organism-based; outline: as §1
Rattus norvegicus [19] = experiment: The biodistribution of the [125I]-labeled compound in rats after intravenous injection was evaluated in adrenal at 0.25 hrs; value ranges from 0.97-1.66 (ID.kg/g); assay type: ADME, organism-based; outline: as §1
Rattus norvegicus [20] = experiment: The biodistribution of the [125I]-labeled compound in rats after intravenous injection was evaluated in blood at 1.00 hrs (ID.kg/g); assay type: ADME, organism-based; outline: as §2
Rattus norvegicus [21] = experiment: The biodistribution of the [125I]-labeled compound in rats after intravenous injection was evaluated in thyroid at 0.25 hrs; value ranges from 2.05-2.47 (ID.kg/g); assay type: ADME, organism-based, Thyroid gland
Rattus norvegicus [22] = experiment: The biodistribution of the [125I]-labeled compound in rats after intravenous injection was evaluated in kidney at 0.25 hr; value ranges from 0.49-0.61 (ID.kg/g); assay type: ADME, organism-based; outline: as §1
Rattus norvegicus [23] = experiment: The biodistribution of the [125I]-labeled compound in rats after intravenous injection was evaluated in fat at 0.25 hr (ID. kg/g); assay type: ADME, organism-based, Adipose tissue; outline: as §2
Rattus norvegicus [24] = experiment: The biodistribution of the [125I]-labeled compound in rats after intravenous injection was evaluated in liver at 0.25 hr; value ranges from 0.32-0.39 (ID.kg/g); assay type: ADME, organism-based; outline: as §1
Rattus norvegicus [25] = experiment: The biodistribution of the [125I]-labeled compound in rats after intravenous injection was evaluated in muscle at 1.00 hrs (ID.kg/g); assay type: ADME, organism-based, Muscle tissue; outline: as §3
Rattus norvegicus [26] = experiment: The biodistribution of the [125I]-labeled compound in rats after intravenous injection was evaluated in adrenal at 1.00 hrs; value ranges from 0.61-1.12 (ID.kg/g); assay type: ADME, organism-based; outline: as §1
Rattus norvegicus [27] = experiment: The biodistribution of the [125I]-labeled compound in rats after intravenous injection was evaluated in fat at 1.00 hrs (ID.kg/g); assay type: ADME, organism-based, Adipose tissue; outline: as §2
Rattus norvegicus [28] = experiment: The biodistribution of the [125I]-labeled compound in rats after intravenous injection was evaluated in lung at 0.25 hrs; value ranges from 1.14-1.30 (ID.kg/g); assay type: ADME, organism-based; outline: as §1
Rattus norvegicus [29] = experiment: The biodistribution of the [125I]-labeled compound in rats after intravenous injection was evaluated in fat at 4.00 hrs (ID.kg/g); assay type: ADME, organism-based, Adipose tissue; outline: as §2
Rattus norvegicus [30] = experiment: The biodistribution of the [125I]-labeled compound in rats after intravenous injection was evaluated in heart at 0.25 hrs; value ranges from 0.23-0.28 (ID.kg/g); assay type: ADME, organism-based; outline: as §1

Ic1ccc(N2CCN(C3CCCCC3)CC2)cc1
Biodistribution (Rattus norvegicus [1]): 0.24%
Biodistribution (Rattus norvegicus [2]): 2.81%
Biodistribution (Rattus norvegicus [3]): 0.45%
Biodistribution (Rattus norvegicus [4]): 3.6%
Biodistribution (Rattus norvegicus [5]): 0.36%
Biodistribution (Rattus norvegicus [6]): 0.01 % ID·kg/g
Biodistribution (Rattus norvegicus [7]): 0.08%
Biodistribution (Rattus norvegicus [8]): 0.22%
Biodistribution (Rattus norvegicus [9]): 0.01 %ID·kg/g
Biodistribution (Rattus norvegicus [10]): 0.01 % ID·kg/g
Biodistribution (Rattus norvegicus [11]): 0.3%
Biodistribution (Rattus norvegicus [12]): 0.21%
Biodistribution (Rattus norvegicus [13]): 0.27%
Biodistribution (Rattus norvegicus [14]): 0.03 % ID·kg/g
Biodistribution (Rattus norvegicus [15]): 0.47%
Biodistribution (Rattus norvegicus [16]): 0.96%
Biodistribution (Rattus norvegicus [17]): 0.36%
Biodistribution (Rattus norvegicus [18]): 0.13%
Biodistribution (Rattus norvegicus [19]): 1.66%
Biodistribution (Rattus norvegicus [20]): 0.01 % ID·kg/g
Biodistribution (Rattus norvegicus [21]): 2.47%
Biodistribution (Rattus norvegicus [22]): 0.61%
Biodistribution (Rattus norvegicus [23]): 0.01 % ID·kg/g
Biodistribution (Rattus norvegicus [24]): 0.39%
Biodistribution (Rattus norvegicus [25]): 0.03 %ID·kg/g
Biodistribution (Rattus norvegicus [26]): 1.12%
Biodistribution (Rattus norvegicus [27]): 0.01 % ID·kg/g
Biodistribution (Rattus norvegicus [28]): 1.3%
Biodistribution (Rattus norvegicus [29]): 0.01%
Biodistribution (Rattus norvegicus [30]): 0.28%
